High-throughput results: PubChem, Columbia University Molecular Screening Center
INS promoter act: activators of insulin promoter-driven GFP, primary screen, imaging, TRM-6 cells (human fetal islet line), eGFP reporter, cell count. 130,000 tested, 0.81% active. plate-scaled: unstimulated 0, stimulated control 100. activation, % at 2 µM;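 active = activation at 2 µM above a set limit, confirmed on inspection of the cell images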;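 note: share of cells whose green reporter signal exceeds an intensity cutoff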
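Assay system: TRM-6 insulin promoter–eGFP reporter cells / Input: 1,000 cells per well / Medium: Low-glucose (5.5 mM) medium with tamoxifen / Also added: tamoxifen inducer, 0.75 µM, in seeding medium / Timing: overnight tamoxifen, then two-day compound incubation at 37 °C / Signal: automated fluorescence imaging of paraformaldehyde-fixed, Hoechst-counterstained cells, green channel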
The depositor's hits bear a star; [ ] = dose if it differs, or a comment. This excerpt belongs to a sample that is enriched for hits.

SMILES	INS promoter act
COCc1cc(C)nc(N2CCNCC2)c1C#N	8
CC(=O)N/C(=C/c1ccc2c(c1)OCO2)C(=O)NCCO	7
Cn1cc(CN2CCCC(CO)(Cc3ccccc3)C2)cn1 (configuration not stated)	-7
CCC(C)NC(=O)Cn1c(-c2ccccc2)cc(C(C)=O)c1C (configuration not stated)	0
C=CCN=C1NN=C(c2ccc3c(c2)OCCO3)CS1	10
Cc1cc(C(=O)NC(C)Cc2ccccc2)cc(C)c1[N+](=O)[O-] (configuration not stated)	7
COc1ccc(CCNC(=O)CNS(=O)(=O)c2cccs2)cc1OC	-10
CCn1c(SCC(=O)N/N=C/c2cc(OC)c(O)c(OC)c2)nc2ccccc21	-3
COCC(=O)N(c1ccc(C(C)C)cc1)C1C=CS(=O)(=O)C1 (configuration not stated)	422*
C/C(=N/NC(=O)CCC(=O)Nc1cccc(Cl)c1)c1ccc(C)cc1	-8
O=C(COC(=O)COc1ccccc1)NCc1ccccc1	0
CCNc1c(NC(C)=O)c(=O)oc2ccccc12	200*
COc1ccc(N2CCN(CCCNC(=O)Nc3ccccc3)CC2)cc1	229
NC(=O)C1(N2CCCCC2)CCN(C(=O)c2cccn3c(=O)c4cc(Cl)ccc4nc23)CC1	150*
CC(C)c1noc2ncc(C(=O)c3cc(Cl)cc(Cl)c3O)cc12	4
Cc1ccc(S(=O)(=O)N2CCC[C@H]2C(=O)OC(C)C(=O)Nc2ncc(Cl)cc2Cl)cc1 (some centres not stated)	-3
CCOC(=O)c1cc2sccc2n1CC(=O)C(C)(C)C	213*
CN(CCOc1ccccc1)CC(=O)Nc1cc([N+](=O)[O-])ccc1Cl	9
O=C(NC(=S)Nc1ccc2c(c1)C(=O)c1ccccc1C2=O)c1ccc(F)cc1	-7
CCCCN1C(=O)/C(=C/C=C2/CC(C)(C)CN2C)SC1=S	270*
COc1ccc(CCNC(=O)C2CCN(S(C)(=O)=O)CC2)cc1	9
O=C(CN1CCc2ccccc2C1)Nc1ccc(F)cc1F	-6
CN(CC(=O)N1CCN(c2ccc(F)cc2)CC1)S(=O)(=O)c1ccc(F)cc1	79*
O=c1cc(NS(=O)(=O)c2ccccc2)nc(SCc2ccc(Cl)cc2)[nH]1	-8
Cc1nn(-c2cccc(Cl)c2)c(Cl)c1/C=N/NC(=O)c1cccnc1	-4
SMILES	INS promoter act
COc1cc(CNC2CCCC2)cc(Cl)c1OCc1ccccc1F	6
COc1ccc(CCn2nnnc2C(CC(C)C)N2CCN(c3ncccn3)CC2)cc1OC (configuration not stated)	-7
CCc1cccc(NC(=O)CCSCCC(=O)Nc2cccc(CC)c2)c1	90*
Cc1ccc(S(=O)(=O)N2CCN(C(=O)CN3CCOCC3)C2C(C)C)cc1 (configuration not stated)	500*
COc1ccc(NC(=O)c2ccc(COc3ccccc3)o2)cc1	-5
Cc1ccc(Cc2nnc3n(-c4ccccc4)nc(C(=O)c4ccccc4)n3c2=O)cc1	0
Cc1cccc(C)c1NC(=S)N=Nc1c(O)n(C)c2ccc(S(=O)(=O)N3CCOCC3)cc12	514*
Nc1ccc2c3c(cccc13)CC2	377*
CS(=O)(=O)N(CC(=O)NCc1ccccn1)c1ccc2c(c1)OCCO2	37
CCCN1C(=O)/C(=C/c2ccncc2)SC1=S	-7
O=C(c1ccco1)N1CCN(C(c2ccc(F)cc2)c2nnnn2Cc2cccs2)CC1 (configuration not stated)	-10
O=C(NCc1nnc(SCC(=O)N2CCOCC2)o1)c1c(F)cccc1Cl	107
CCc1nc2ccc(C(=O)O)cc2nc1CC	0
COc1ccc(OC)c(NC(=O)CSc2nnc(CNC(=O)COc3ccc(Cl)cc3)o2)c1	129*
CSc1nsc(SC)c1C(=O)N1CCN(S(=O)(=O)c2ccc(C)cc2)C1C (configuration not stated)	125*
COc1ccc(C(=O)NCC(=O)OCC(=O)N2N=C(c3ccc(Cl)cc3)CC2c2ccco2)cc1OC (configuration not stated)	0
COc1ccccc1N1CCN(C(=O)C2CCN(S(=O)(=O)c3ccc(C)cc3)CC2)CC1	-6
Cc1cc(C)c(C)c(Oc2ncnc(N)c2[N+](=O)[O-])c1	-3
Cc1ccc(S(=O)(=O)N2CCCC2C(=O)OCc2ccco2)cc1 (configuration not stated)	579*
CC(=O)Nc1ccc(NC(=O)Cn2cnc3c(cnn3C(C)(C)C)c2=O)cc1	431*
Cc1ccc(S(=O)(=O)N2CCN(C(=O)CN3CCCCC3)C2C(C)C)cc1 (configuration not stated)	6
CCOC(=O)c1ccc(NC(=S)N2CCSC2c2ccc(Br)cc2)cc1 (configuration not stated)	-3
CC(=O)c1ccc(NC(=O)C2C3C=CC(C3=C(c3ccccc3)c3ccccc3)C2C(=O)O)cc1 (configuration not stated)	0
NS(=O)(=O)c1ccc(CCNC(=O)CSc2nc3ccsc3c(=O)n2CCCCC(=O)O)cc1	-7
CCOc1ccc(OCCCCOc2ccccc2C(C)=O)cc1	-3
SMILES	INS promoter act
C=CCn1c(SCCC)nc(O)cc1=O	6
Cc1ccc(NC(=O)CSCC#N)cc1	83*
CCOC(=O)Cc1csc(NS(=O)(=O)c2ccc(SC)cc2)n1	114
CCCC12CN3CC(C)(CN(C1)C3c1ccco1)C2=O (configuration not stated)	6
O=C(NCCCn1ccnc1)c1cccc(S(=O)(=O)Nc2ccccc2F)c1	-9
N/C(=N\OC(=O)CCc1ccccc1)c1ccc(Br)cc1	10
CC(C)CC1NC(=O)N(CC(=O)Nc2ccccc2-c2ccccc2)C1=O (configuration not stated)	156
COc1cccc(/C=C/C(=O)NCc2cn3cc(Cl)ccc3n2)c1OC	-8
COc1cccc(SCC2CSc3nc4ccccc4c(=O)n32)c1 (configuration not stated)	7
O=C1c2ccccc2-c2onc3ccc(Oc4ccccc4)c1c23	400*
COc1ccc(-c2cnnc(N/N=C/C(C)=C/c3ccccc3)n2)cc1	6
O=C(NCc1ccccc1)N1CCN(c2ccc(F)cc2)CC1	7
O=C(CC1NC(=O)NC1=O)Nc1cccc2ccccc12 (configuration not stated)	569*
Cc1onc(C(=O)N2C(C)CCCC2C)c1[N+](=O)[O-] (configuration not stated)	7
CCOC(=O)CNC(=S)N(Cc1ccccc1)Cc1cccnc1	7
Cn1c(NCc2c(O)ccc3ccccc23)nc2ccccc21	-7
COc1ccc(CNn2c(-c3ccccc3F)nc3ccccc3c2=O)cc1OC	7
COc1ccc(/C=C2\C(=O)NCC(=O)N2Cc2ccccc2)cc1	-9
O=C(NC(=O)c1ccccc1)OCCN1C(=O)c2ccccc2C1=O	6
Cc1cccc(NC(=O)N2CCC(n3nnc4cc(C)ccc43)CC2)c1	0
O=C(/C=C/c1ccc(Cl)c([N+](=O)[O-])c1)NCc1cccnc1	-9
CCOC(=O)c1cnc(SC)nc1Sc1cc(Cl)ccc1Cl	5
Cc1ccc(C(=O)Nc2nc(=O)n(C(=O)c3ccccc3Cl)s2)cc1	84*
CC(=O)Nc1ccc(NC(=O)CCSCCc2ccccn2)cc1	6
CCOC(=O)CCN(Cc1sccc1C)S(=O)(=O)c1ccc(F)cc1	77*
Cc1ccc(-c2c[n+](CC(=O)Nc3cc(=O)n(C)c(=O)n3C)c3n2CCC3)cc1	0
